Measured values: ChEMBL document CHEMBL4819017 (Eur J Med Chem, 2021)
Several values for one entry are separate records, joined by “and”; a condition that tells them apart may be missing. Equal entries are not always repeated.

Target: Phosphatidylinositol 4,5-bisphosphate 3-kinase catalytic subunit alpha isoform (Homo sapiens, UniProt P42336)
Assay: Inhibition of human full length p110alpha (1 to 1068 residues) expressed in baculovirus-infected Sf21 cells by ADP-Hunter Plus assay

Chain of Phosphatidylinositol 4,5-bisphosphate 3-kinase catalytic subunit alpha isoform (P42336 whole entry, the tested form may be a part, canonical isoform): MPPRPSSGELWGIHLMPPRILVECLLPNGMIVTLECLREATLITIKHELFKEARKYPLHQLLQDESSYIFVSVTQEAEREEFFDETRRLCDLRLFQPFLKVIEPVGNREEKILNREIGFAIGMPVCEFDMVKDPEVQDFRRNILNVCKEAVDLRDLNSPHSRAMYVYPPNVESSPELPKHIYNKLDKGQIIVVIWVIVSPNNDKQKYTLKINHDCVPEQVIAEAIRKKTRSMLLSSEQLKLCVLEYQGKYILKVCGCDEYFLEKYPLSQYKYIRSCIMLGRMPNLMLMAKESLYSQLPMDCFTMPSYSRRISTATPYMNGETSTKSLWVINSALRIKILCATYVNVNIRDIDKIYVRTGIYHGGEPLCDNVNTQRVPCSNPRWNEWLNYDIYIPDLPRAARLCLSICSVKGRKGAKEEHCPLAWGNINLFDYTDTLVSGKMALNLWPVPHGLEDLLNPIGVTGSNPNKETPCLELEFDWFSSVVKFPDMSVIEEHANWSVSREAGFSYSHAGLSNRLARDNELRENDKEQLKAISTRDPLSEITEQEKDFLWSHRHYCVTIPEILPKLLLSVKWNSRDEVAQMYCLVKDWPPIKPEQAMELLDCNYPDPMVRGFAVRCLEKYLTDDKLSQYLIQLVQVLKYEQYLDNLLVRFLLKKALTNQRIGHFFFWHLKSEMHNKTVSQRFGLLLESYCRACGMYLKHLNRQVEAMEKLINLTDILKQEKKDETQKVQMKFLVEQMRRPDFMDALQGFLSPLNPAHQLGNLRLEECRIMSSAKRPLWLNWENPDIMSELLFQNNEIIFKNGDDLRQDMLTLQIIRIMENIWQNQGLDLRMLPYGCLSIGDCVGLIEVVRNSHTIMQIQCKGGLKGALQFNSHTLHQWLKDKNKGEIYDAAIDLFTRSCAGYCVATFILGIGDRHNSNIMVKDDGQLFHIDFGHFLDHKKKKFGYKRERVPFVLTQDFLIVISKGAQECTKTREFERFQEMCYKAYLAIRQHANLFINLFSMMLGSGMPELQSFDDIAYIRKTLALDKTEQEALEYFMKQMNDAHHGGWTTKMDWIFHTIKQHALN

IC50 | SMILES
6.1 nM | COc1ncc2cc1NS(=O)(=O)c1cccc(c1)C(=O)NCc1cc(ccn1)-c1ccnc3ccc-2cc13

Target: Voltage-gated inwardly rectifying potassium channel KCNH2 (Homo sapiens, UniProt Q12809)
Sequence (Q12809 whole entry): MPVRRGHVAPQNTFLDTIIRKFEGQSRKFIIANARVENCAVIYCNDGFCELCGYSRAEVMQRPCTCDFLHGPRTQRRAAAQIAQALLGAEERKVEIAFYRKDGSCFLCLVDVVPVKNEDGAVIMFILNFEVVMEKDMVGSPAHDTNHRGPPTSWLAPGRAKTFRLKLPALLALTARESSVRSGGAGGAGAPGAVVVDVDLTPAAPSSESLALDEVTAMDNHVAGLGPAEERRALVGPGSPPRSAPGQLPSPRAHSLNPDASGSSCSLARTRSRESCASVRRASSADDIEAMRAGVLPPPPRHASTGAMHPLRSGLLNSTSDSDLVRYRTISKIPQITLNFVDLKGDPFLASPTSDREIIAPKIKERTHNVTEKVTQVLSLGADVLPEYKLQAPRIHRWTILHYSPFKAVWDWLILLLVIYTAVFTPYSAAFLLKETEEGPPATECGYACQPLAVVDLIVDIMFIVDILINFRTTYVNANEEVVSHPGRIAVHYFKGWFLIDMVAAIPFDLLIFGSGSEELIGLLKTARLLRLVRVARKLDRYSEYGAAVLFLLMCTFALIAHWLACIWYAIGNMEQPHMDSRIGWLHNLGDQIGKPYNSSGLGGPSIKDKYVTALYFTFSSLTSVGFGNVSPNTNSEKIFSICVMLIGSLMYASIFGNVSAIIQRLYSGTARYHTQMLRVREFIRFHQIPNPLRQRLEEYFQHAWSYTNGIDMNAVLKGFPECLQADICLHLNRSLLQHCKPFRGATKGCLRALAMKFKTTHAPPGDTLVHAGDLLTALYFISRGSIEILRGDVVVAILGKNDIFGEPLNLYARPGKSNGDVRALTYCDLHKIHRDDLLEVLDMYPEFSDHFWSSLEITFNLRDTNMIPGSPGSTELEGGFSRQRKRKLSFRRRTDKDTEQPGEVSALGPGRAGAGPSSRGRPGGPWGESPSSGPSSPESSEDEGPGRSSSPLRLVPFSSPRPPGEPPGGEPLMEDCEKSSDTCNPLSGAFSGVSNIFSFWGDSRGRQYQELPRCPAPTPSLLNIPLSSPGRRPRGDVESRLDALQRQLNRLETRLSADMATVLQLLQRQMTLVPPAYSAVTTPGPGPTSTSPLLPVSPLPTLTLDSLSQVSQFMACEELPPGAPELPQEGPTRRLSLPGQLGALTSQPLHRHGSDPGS
Assay: Inhibition of human ERG by fluorescence polarization assay
Outline: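 Predictor h-ERG membrane preparations (sonicated) incubated with test compound dilutions and fluorescent tracer (working 4X tracer at 4 nM) at room temperature for ≥1 h. Read-out by fluorescence polarization, ex 530/25, em 590/35.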

SMILES | IC50
COc1ncc2cc1NS(=O)(=O)c1cccc(c1)C(=O)NCc1cncc(c1)-c1ccnc3ccc-2nc13 | > 30000 nM
COc1ncc2cc1NS(=O)(=O)c1cccc(c1)C(=O)NCCn1cc(cn1)-c1cnc3ccc-2cn13 | > 30000 nM
COc1ncc2cc1NS(=O)(=O)c1cccc(c1)C(=O)NCc1cc(ccn1)-c1ccnc3ccc-2cc13 | > 30000 nM

Target: Serine/threonine-protein kinase mTOR (Homo sapiens, UniProt P42345)
Assay: Inhibition of recombinant human GST tagged mTOR (1360 to 2549 residues) expressed in baculovirus expression system measured by LanthaScreen assay
Outline: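 mTOR inhibition measured by LanthaScreen assay; IC50 values average two independent experiments.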

IC50 | SMILES
655 nM | COc1ncc2cc1NS(=O)(=O)c1cccc(c1)C(=O)NCc1ccc(F)c(c1)-c1ccnc3ccc-2cc13
> 10000 nM | COc1ncc2cc1NS(=O)(=O)c1cccc(c1)C(=O)NCc1cccc(c1)-c1ccnc3ccc-2nc13
0.3 nM | COc1ncc2cc1NS(=O)(=O)c1cccc(c1)C(=O)NCc1cncc(c1)-c1ccnc3ccc-2cc13
122 nM and 72.2 nM | COc1ncc2cc1NS(=O)(=O)c1cccc(c1)C(=O)NCc1cc(ccn1)-c1ccnc3ccc-2cc13

More lines, now with the values behind:

SMILES | IC50
COc1ncc2cc1NS(=O)(=O)c1cccc(c1)C(=O)NCC1CCN(CC1)c1ncnc3ccc-2cc13 | 23.4 nM
COc1ncc2cc1NS(=O)(=O)c1cccc(c1)C(=O)NCc1cncc(c1)-c1ccnc3ccc-2nc13 | 49 nM
COc1ncc2cc1NS(=O)(=O)c1cccc(c1)C(=O)NCCn1cc(cn1)-c1cnc3ccc-2cn13 | 5790 nM
